Laboratory results from ChEMBL document CHEMBL3271993, “Synthesis and some pharmacological properties of five analogs of oxytocin having L-homocysteine in position 6” (J Med Chem, 1976).
Starred links: 1 amine or outer side, 2 acyl side, 3 side chain; linkers in the order of their positions; H or OH if unused. Positions of bridges follow the written chain, without caps; N, C: chain ends. Non-standard residues stand in square brackets, D forms with d. Residues, ends and D or L forms follow the SMILES beside them. hCys = N[C@@H](CCS)C(=O)O; X1 = O=C(CCCS[*:2])[*:1]; X2 = O=C(CS[*:2])[*:1]

Tests used:
[1] = Antagonist activity at oxytocin receptor in chicken assessed as inhibition of synthetic oxytocin-induced response by avian vasodepressor assay; design: species or system Gallus gallus
Procedure, shortened: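 Inhibitory potency given as pA2 (Schild): the negative log of the average molar antagonist concentration that reduces the response to 2x units of agonist to the level of x units of agonist.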

Oxytocin receptor = molecular target: T1, Oxytocin receptor (Rattus norvegicus, UniProt P70536); assay: Antagonist activity at oxytocin receptor in rat uterus assessed as inhibition of synthetic oxytocin-induced response treated 1.5 to 2 mins prior to oxytocin challenge; assay type: tissue-based; settings: read-out: pA2 (converted)
T1 sequence (P70536 whole entry): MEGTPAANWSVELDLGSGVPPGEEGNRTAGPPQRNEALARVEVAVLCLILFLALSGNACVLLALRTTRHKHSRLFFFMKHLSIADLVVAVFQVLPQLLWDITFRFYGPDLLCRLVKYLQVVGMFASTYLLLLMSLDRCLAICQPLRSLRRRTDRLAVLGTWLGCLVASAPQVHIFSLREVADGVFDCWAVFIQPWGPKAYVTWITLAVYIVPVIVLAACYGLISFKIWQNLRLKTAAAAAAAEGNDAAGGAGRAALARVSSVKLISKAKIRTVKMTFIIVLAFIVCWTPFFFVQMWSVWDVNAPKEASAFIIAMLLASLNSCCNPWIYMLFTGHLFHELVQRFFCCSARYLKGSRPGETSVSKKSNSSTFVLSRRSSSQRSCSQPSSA
Procedure, shortened: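 Antagonist injected 1.5-2 min before synthetic oxytocin, giving any agonist response time to finish. Potency given as pA2 (Schild): the negative log of the average molar antagonist concentration that brings the response to 2x agonist units down to that of x units.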

[2] = molecular target: T2, Oxytocin receptor (Rattus norvegicus) (UniProt P70536); assay: Agonist activity at oxytocin receptor in rat uterus; assay type: tissue-based
T2 sequence (whole entry): T1 sequence (P70536 whole entry)
Procedure, shortened: (§1)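 Purified analogs tested against U.S.P. Agonist activity expressed as units per mg, given as mean potency ± standard error.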

Gallus gallus = organism: Gallus gallus; assay: Agonist activity at oxytocin receptor in chicken by avian vasodepressor assay; procedure, shortened: as §1

Compound	pA2 [1]	Kb (Oxytocin receptor) [nM]	Activity [2] [U/mg]	Activity (Gallus gallus) [U/mg]
CC[C@H](C)[C@@H]1NC(=O)[C@H](Cc2ccc(O)cc2)NC(=O)CCCSSCC[C@@H](C(=O)N2CCC[C@H]2C(=O)N[C@@H](CC(C)C)C(=O)NCC(N)=O)NC(=O)[C@H](CC(N)=O)NC(=O)[C@H](CCC(N)=O)NC1=O (YIQN[hCys]PLG-NH2; linker N-5 via X1)	7.34	182	0.3	–
CC[C@H](C)[C@@H]1NC(=O)[C@H](Cc2ccc(O)cc2)NC(=O)[C@@H](N)CSSC[C@@H](C(=O)N2CCC[C@H]2C(=O)N[C@@H](CC(C)C)C(=O)NCC(N)=O)NC(=O)[C@H](CC(N)=O)NC(=O)[C@H](CCC(N)=O)NC1=O	–	–	546	507
CC[C@H](C)[C@@H]1NC(=O)[C@H](Cc2ccc(O)cc2)NC(=O)CCSSCC[C@@H](C(=O)N2CCC[C@H]2C(=O)N[C@@H](CC(C)C)C(=O)NCC(N)=O)NC(=O)[C@H](CC(N)=O)NC(=O)[C@H](CCC(N)=O)NC1=O	7.57	–	22	–
CC[C@H](C)[C@@H]1NC(=O)[C@H](Cc2ccc(O)cc2)NC(=O)[C@@H](N)CCSSCC[C@@H](C(=O)N2CCC[C@H]2C(=O)N[C@@H](CC(C)C)C(=O)NCC(N)=O)NC(=O)[C@H](CC(N)=O)NC(=O)[C@H](CCC(N)=O)NC1=O	6.48	955	–	–
CC[C@H](C)[C@@H]1NC(=O)[C@H](Cc2ccc(O)cc2)NC(=O)CCSSC[C@H](C(=O)N2CCC[C@H]2C(=O)N[C@@H](CC(C)C)C(=O)NCC(N)=O)NC(=O)[C@H](CC(N)=O)NC(=O)[C@H](CCC(N)=O)NC1=O	–	–	803	975
CC[C@H](C)[C@@H]1NC(=O)[C@H](Cc2ccc(O)cc2)NC(=O)[C@@H](N)CSSCC[C@@H](C(=O)N2CCC[C@H]2C(=O)N[C@@H](CC(C)C)C(=O)NCC(N)=O)NC(=O)[C@H](CC(N)=O)NC(=O)[C@H](CCC(N)=O)NC1=O	–	–	12	0.2
CC[C@H](C)[C@@H]1NC(=O)[C@H](Cc2ccc(O)cc2)NC(=O)CSSCC[C@@H](C(=O)N2CCC[C@H]2C(=O)N[C@@H](CC(C)C)C(=O)NCC(N)=O)NC(=O)[C@H](CC(N)=O)NC(=O)[C@H](CCC(N)=O)NC1=O (YIQN[hCys]PLG-NH2; linker N-5 via X2)	–	–	37	0.3
